Measured values from the RNAGym collection of RNA variant scans (doi:10.1038/s41586-018-0170-7).

B1: tRNA (parent)
chain: GUUCCGUUGGCGUAAUGGUAACGCGUCUCCCUCCUAAGGAGAAGACUGCGGGUUCGAGUCCCGUACGGAACG

Variants of: B1
Assay: yeast fitness, log relative to wild type (ln ratio); higher = fitter; tRNA-Arg(CCU), competitive growth, 37 C, 1 M NaCl
Summary of the method: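 Variants were counted by 125 bp paired-end Illumina sequencing after pools of a combinatorial tRNA-Arg(CCU) library, held on a HIS3 centromeric plasmid in BY4742 lacking the chromosomal gene, grew ~6.5 generations (~26.5 h) in SC-HIS 1M NaCl at 37 °C. Each genotype's fitness is the natural log of its generations relative to the wild type's. Generations were OD-scaled log2 output/input frequencies, inverse-variance weighted over replicates.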

Row | Variant | yeast fitness (ln)
1 | G6U C27U A43C C46U C66U A69G A70G | -0.396
2 | G6U C27U A43C C46U C66U A69G A70U | -0.416
3 | G6U C46U C66A A69G A70G C71U | -0.414
4 | G6U C71U | -0.261
5 | G6U C46U C66U A70G C71U | -0.138
6 | G6U C27U A43C C66U A70U C71U | -0.372
7 | G6U A43C C66U | -0.23
8 | G6U A43C C66A | -0.0198
9 | G6U C66U A69G | -0.527
10 | C27U A43C C46U A69G C71U | -0.207
11 | C27U A43C C66U A70G C71U | -0.211
12 | G6U C27U C46U C66A A70G C71U | -0.434
13 | C27U A43C C66A | -0.0618
14 | C27U A43C C66U | -0.216
15 | G6U C66A A70U C71U | -0.412
16 | G6U C46U A69G A70U C71U | -0.301
17 | G6U A43C C46U C66U C71U | -0.254
18 | G6U C27U C46U | -0.174
19 | G6U C27U A43C C46U C66U A70G | -0.255
20 | G6U C27U A43C C46U C66U A70U | -0.322
21 | G6U C46U C66A A69G A70U | -0.302
22 | G6U C46U C66A A69G A70G | -0.00994
23 | G6U C46U C66A A70U C71U | -0.394
24 | G6U C66A A69G A70G C71U | -0.402

Row | Variant | yeast fitness (ln)
25 | G6U C46U C66A A69G A70U C71U | -0.418
26 | G6U C27U C66A A69G | -0.0157
27 | G6U C27U A43C C46U C66A A69G A70G | -0.471
28 | G6U C27U A43C C46U C66A A69G A70U | -0.462
29 | G6U C27U A43C C66U A69G A70U C71U | -0.341
30 | C27U A43C A70G | -0.0631
31 | C27U A43C A70U | -0.185
32 | G6U A43C C66U A70G | -0.273
33 | G6U A43C C66U A70U | -0.301
34 | C27U A43C C46U C66A A69G A70G C71U | -0.122
35 | G6U A43C C66A A70U | -0.307
36 | G6U A43C C66A A70G | -0.0733
37 | C27U A43C C46U A70U | -0.0673
38 | C27U A43C C46U A70G | -0.0288
39 | G6U C46U A70U C71U | -0.189
40 | G6U A43C C66U C71U | -0.422
41 | G6U C27U A43C C66U A69G C71U | -0.395
42 | G6U C27U A43C C66A A69G A70U C71U | -0.389
43 | G6U A43C C46U C66U A69G A70U | -0.347
44 | C27U A43C C46U C66U A70G C71U | -0.206
45 | G6U A69G | -0.234
46 | G6U C27U C66A A69G C71U | -0.806
47 | G6U C27U C46U C66U | -0.209
48 | G6U C27U C46U C66A | -0.00348

Row | Variant | yeast fitness (ln)
49 | G6U C27U C66A A70G C71U | -0.294
50 | G6U C46U C66A A69G C71U | -0.0515
51 | G6U C27U A70G | -0.302
52 | G6U C27U A70U | -0.208
53 | G6U C46U C66U A70U | -0.297
54 | G6U C46U C66U A70G | -0.153
55 | G6U C27U A43C C66U | -0.227
56 | G6U C27U A43C C66A | -0.0198
57 | C27U A43C A69G A70G C71U | -0.142
58 | C27U A43C C46U C66A A70U | -0.0585
59 | C27U A43C C46U C66A A70G | -0.0609
60 | G6U A43C C66U A69G A70G C71U | -0.442
61 | C27U A43C A69G | -0.0699
62 | C27U A43C C46U C66A A69G A70U C71U | -0.366
63 | C27U A43C C46U A69G A70G C71U | -0.0917
64 | G6U C46U A70G | -0.284
65 | G6U C46U A70U | -0.161
66 | G6U C46U C66A A69G | -0.0364
67 | G6U C27U C66U A69G A70G C71U | -0.355
68 | C27U A43C C66U A70U C71U | -0.326
69 | G6U C66A A70G C71U | -0.233
70 | G6U C27U A43C C46U | -0.155
71 | C27U A43C C46U C66A C71U | -0.173
72 | G6U A70G C71U | -0.153

Row | Variant | yeast fitness (ln)
73 | C27U A43C C46U | -0.00723
74 | G6U C46U C66A A70U | 0.00243
75 | G6U C46U C66A A70G | -0.00887
76 | G6U A43C C46U C66U A70U | -0.234
77 | G6U A43C C46U C66U A70G | -0.205
78 | G6U C27U A43C C71U | -0.281
79 | G6U A70U C71U | -0.14
80 | G6U A43C C66A A70G C71U | -0.177
81 | G6U C27U A43C C66A A69G A70G C71U | -0.338
82 | C27U A43C C66U A69G A70U C71U | -0.37
83 | G6U C27U A43C C66A A69G A70U | -0.282
84 | G6U C27U A43C C66A A69G A70G | -0.453
85 | G6U C27U A43C A69G A70U C71U | -0.462
86 | G6U C27U A43C C46U C66A A70U C71U | -0.357
87 | G6U C27U A43C C46U C66A A69G | -0.0652
88 | C27U A43C C46U C66A A69G C71U | -0.317
89 | G6U C66A A69G C71U | -0.0488
90 | C27U C46U A69G A70U C71U | -0.248
91 | G6U C27U C46U A69G | -0.15
92 | G6U C27U | -0.111
93 | G6U C27U C66U A70G C71U | -0.37
94 | G6U C27U C66U A69G A70U C71U | -0.416
95 | G6U C27U A43C C46U A69G A70U C71U | -0.45
96 | G6U C27U A69G | -0.222

Row | Variant | yeast fitness (ln)
97 | G6U A43C C66A A69G A70U C71U | -0.39
98 | G6U C27U C46U C66A A69G A70G C71U | -0.254
99 | C27U C46U A70G | -0.029
100 | C27U A43C C66U C71U | -0.269
101 | G6U C27U A70U C71U | -0.27
102 | G6U C27U C46U C71U | -0.205
103 | G6U A43C C46U C71U | -0.193
104 | G6U C27U A43C C46U C71U | -0.254
105 | G6U C46U C66A | 0.00404
106 | G6U C46U C66U | -0.0169
107 | G6U A43C C66A C71U | -0.177
108 | G6U C27U A43C A70G C71U | -0.348
109 | C27U A43C C46U C66U A69G A70G C71U | -0.18
110 | G6U A43C C46U C66U A70G C71U | -0.295
111 | G6U C27U C46U C66A A70U C71U | -0.213
112 | C27U C46U A70G C71U | -0.256
113 | G6U C27U A43C C66A A69G C71U | -0.333
114 | G6U C27U C71U | -0.222
115 | G6U C66U A69G C71U | -0.374
116 | G6U C27U A43C C66A C71U | -0.425
117 | G6U A43C C66U A70U C71U | -0.481
118 | G6U A43C C46U C66U A69G A70U C71U | -0.42
119 | G6U C27U A43C A69G A70G C71U | -0.49
120 | G6U C66A C71U | -0.0261

Row | Variant | yeast fitness (ln)
121 | G6U C27U A43C C46U A69G A70G C71U | -0.356
122 | C27U A43C A69G A70U C71U | -0.419
123 | G6U C27U C46U C66U A69G A70G | -0.318
124 | G6U C27U C46U C66U A69G A70U | -0.308
125 | C27U A43C C46U C66U C71U | -0.253
126 | G6U C27U C46U C66A A69G A70U C71U | -0.328
127 | G6U C46U C66U A69G A70G C71U | -0.205
128 | G6U C27U C46U A69G A70U C71U | -0.457
129 | G6U C27U C46U A70G | -0.15
130 | G6U C27U C46U A70U | -0.167
131 | G6U C27U C46U C66A A69G | -0.0559
132 | C27U C46U | -0.0139
133 | C27U A43C C46U A70U C71U | -0.093
134 | G6U C27U A43C C66A A70U C71U | -0.477
135 | G6U A43C C66U A70G C71U | -0.392
136 | C27U A43C C46U C66A | -0.0786
137 | C27U A43C C46U C66U | -0.217
138 | G6U C27U C66A A69G A70G C71U | -0.329
139 | G6U C27U C66U A69G C71U | -0.377
140 | C27U A43C C46U C66A A70G C71U | -0.101
141 | C27U A43C C46U C66U A69G C71U | -0.361
142 | G6U C27U A43C A70U | -0.309
143 | G6U C27U A43C A70G | -0.282
144 | C27U A43C C46U A70G C71U | -0.209

Row | Variant | yeast fitness (ln)
145 | G6U C46U A69G C71U | -0.194
146 | C27U C46U A69G A70G C71U | -0.298
147 | C27U A43C C46U C66U A69G A70U C71U | -0.391
148 | G6U C27U C66A A70U C71U | -0.29
149 | G6U C27U A43C C46U C66U A70U C71U | -0.467
150 | C27U A43C C46U C66U A69G | -0.204
151 | G6U C27U C66A A70G | -0.0711
152 | G6U C27U C66A A70U | -0.17
153 | C27U A43C C46U C71U | -0.0385
154 | C27U A43C | -0.0182
155 | C27U A69G | -0.0417
156 | C27U A43C C66A C71U | -0.275
157 | C27U A43C C66A A70U | -0.0654
158 | C27U A43C C66A A70G | -0.135
159 | G6U A69G A70G C71U | -0.282
160 | G6U C27U A43C C46U C66A A69G A70G C71U | -0.312
161 | G6U A43C C66A A69G A70G C71U | -0.299
162 | C27U A43C C66A A69G A70U C71U | -0.513
163 | G6U C27U A69G C71U | -0.342
164 | C27U A69G A70U C71U | -0.294
165 | G6U C27U A43C C46U A69G C71U | -0.339
166 | G6U A70G | -0.221
167 | G6U A70U | -0.0758
